Assay: Toxicity liver stage against HepG2, at 10uM
Type: cell-based
Parameters: test concentration 10 uM, cell line HepG2-A16-CD81EGFP
Conditions: human, HepG2-A16-CD81EGFP cells; read-out: INHIBITION
In short: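 Uninfected HepG2-A16-CD81EGFP cells, 3 × 10^3 per well, 1536-well, plated on prespotted compound at 10 μM final, parasite-free screening media added to match infected plates; puromycin 10 μM positive, DMSO 0.5% negative; run in parallel with 48 h PbLuc assay at 37 °C, 5% CO2; viability by CellTiter-Glo luminescence, normalized to controls.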

Structure (SMILES)	cytotoxicity at 10 µM
CN(C)c1ncccc1CNc1cc(N2CCCC2CO)ncn1 (centres undefined)	-8.48%
CC(=O)N1CCc2[nH]cnc2C1C1=CCCN(CCn2cccc2)C1 (centres undefined)	0.375%
Cc1noc([C@H]2C[C@H]3OCC[C@H]3N(C3CCC3)C2)n1	-129%
Cc1cc(NC(=O)N(C)CCN2CCN(c3ccccc3)CC2)on1	4.79%
Cc1cccc(CN2CCC[C@@H]3CN(C(=O)c4ccco4)C[C@@H]32)n1	-3.49%
Cc1cccc(C(=O)N2C[C@@H]3CC[C@H]2CN(S(=O)(=O)N(C)C)C3)n1	7.4%
Cc1cc(C)cc(C(=O)NCCCNc2ncccn2)c1	32.4%
O=C(Nc1ccncc1)NC1CCN(c2ccccc2Cl)C1=O (centres undefined)	-43.6%
COc1ccc(C(=O)N2CCOCC(CO)C2)cc1N1CCOCC1 (centres undefined)	-14%
c1ccc2oc(N3CCCC3Cn3cncn3)nc2c1 (centres undefined)	-14.4%
CSCC(=O)N1CCc2[nH]nc(-c3ccc4c(c3)OCO4)c2C1	-139%
CN1CCN(S(=O)(=O)N2CCCCC2CCc2ccc(O)cc2)CC1 (centres undefined)	-1.94%
O=C(O)c1ccccc1CN1CCCC(Cc2ccn[nH]2)C1 (centres undefined)	2.79%
CN(CCc1nccs1)C(=O)C1(C#N)CCCCC1	2.91%
Cc1oc(C(C)C)cc1C(=O)N1C[C@@H]2CC[C@H]1CN(C(=O)N(C)C)C2	-119%
CCC(=O)NCC(=O)Nc1c(C)cnn1Cc1cc(F)ccc1F	-2.59%
CS(=O)(=O)CCCSCc1cc(F)cc(Br)c1	9.05%
O=C([C@@H]1C[C@@H]2CCN(C3CCOCC3)C[C@@H]2O1)N1CCCC1	6.81%
Cc1cnn(CC2CCCN2C(=O)c2cccnc2-n2cncn2)c1 (centres undefined)	-3.29%
Cc1n[nH]c(C2CN(C(=O)c3ccn(C)c(=O)c3)CCO2)n1 (centres undefined)	-5.3%
CC1(C)CCC(CC(=O)O)c2ccccc21 (centres undefined)	2.93%
Cn1nc(CN2CCCN(C3CCCC3)CC2)c2c(Cl)cccc21	11%

Structure (SMILES)	cytotoxicity at 10 µM
Cc1cccc(-n2ncc(C(=O)N3CCn4c(C)nnc4C3)c2C)c1	2.14%
CS(=O)(=O)NCCCSCc1cccc2cccnc12	3.53%
Cc1ccc(CNC(C)c2nnc3n2CCCC3)o1 (centres undefined)	-7.17%
CCOc1ccnc(N2CCN(C(=O)CCc3cnn(C)c3)CC2)n1	7.58%
N#CCCN(Cc1ccco1)C(=O)c1ccc(OCC2CC2)cc1	-5.87%
CC(C)c1n[nH]c(C2CN(C(=O)c3ncoc3C(C)C)CCO2)n1 (centres undefined)	-7.22%
O=C1CCC(=O)N1c1nn(Cc2ccccc2)cc1Cl	-14.4%
CC1=N[C@@]2(CC[C@@H]3CN(S(C)(=O)=O)C[C@@H]32)C(=O)N1CC(C)C	-71.3%
CCCc1cc(NC2CCc3nc(C)nn3C2)n2ncnc2n1 (centres undefined)	-10.4%
Cc1nnsc1CN1C[C@H]2CC[C@@H](C1)N(Cc1c(C)noc1C)C2=O	-4.56%
O=C(OCc1ccccc1)c1cccc(NC(=O)C2COCCO2)c1 (centres undefined)	-0.488%
COCCNC(=O)c1ccc2ccc(N(C)CC3CC3)n2c1	0.375%
O=C(Cc1ccc(CO)cc1)N1CCN(c2ccccc2Cl)C(=O)C1	6.39%
O=C(N[C@]12CC1CN(C(=O)c1ccco1)C2)c1ccoc1 (some centres undefined)	-1.48%
CCc1cc(N2C[C@H](C3CC3)[C@@H](N)C2)nc(N2CCCC2)n1	0.334%
Cc1cnn(-c2cccc(N3CCN(c4cc(C)nc(C)n4)CC3)n2)c1	7.82%
N#Cc1ccsc1NC(=O)CN1CCn2c(nnc2C2CC2)C1	-14.5%
COc1ccc(N2CCN(C(=O)c3nc(Cl)sc3C(C)C)CC2)cc1	3.17%
CN(Cc1cc2c(cc1OC(F)F)OCO2)Cc1nccn1C	-1.21%
O=C(Nc1cnccn1)[C@H]1COC[C@H]2CN(c3ncc(F)cn3)C[C@H]21	-0.695%
O=C1CCCN1Cc1nnc2n1CCCN(C(=O)c1ccc[nH]1)C2	-107%
COC(=O)CCN1CCC(C(=O)c2cc(F)ccc2F)CC1	-11.1%

Structure (SMILES)	cytotoxicity at 10 µM
O=C(NCCc1ccncc1)[C@H]1C[C@@H]2CCN(c3nncs3)C[C@H]2O1	4.36%
COc1ccccc1CC(=O)N1CC[C@H](O)[C@]2(CCCO2)C1	-6.75%
COc1cccc(OC2CN(C(=O)c3c(C)noc3C)C2)c1	7.79%
Cc1cc(C)c(CNC(=O)N2CCN(c3ccncc3)CC2)c(=O)[nH]1	-3.57%
CCOCCN1CCN(CCCc2nnnn2-c2ccccc2)CC1	6.45%
O=c1[nH]c(NCCO)nc2c1C1(CCCC1)Cc1ccccc1-2	8.13%
CC(=O)N1CCC2(CC1)C(=O)N(CC1CCN(C)CC1)c1ccccc12	1.73%
O=C(NCCCO)C1(N2CCCCC2)Cc2ccccc2C1	-3.07%
CC1CCCN(C(=O)NCCCn2cncn2)C1 (centres undefined)	-3.98%
Cc1nc(N2CCCC2)nc2c1CN(C(=O)N1CCOCC1)CC2	6.17%
c1cc(-c2nnc([C@H]3CCN(C4CCOCC4)C3)o2)ccn1	-61.3%
CCCNC(=O)C1CCN(CC(O)c2ccc(C(F)(F)F)cc2)CC1 (centres undefined)	2.68%
CC(C)n1nnnc1-c1ccc(NC(=O)N(C)CCN(C)C)cc1F	-2.71%
CNS(=O)(=O)CCNC(=O)[C@@]12CNC[C@@H]1CN(C1CCCC1)C2	1.3%
c1ccc(Cc2noc(CN3CCCC3C3CCCCC3)n2)cc1 (centres undefined)	11.9%
O=c1[nH]c(-c2ccncc2)ncc1-c1ccnc(N2CCOCC2)n1	-1.2%
CC(C)c1nc(C2CCCN2Cc2ccn(C)c(=O)c2)no1 (centres undefined)	-12.2%
Cc1cnn(Cc2cc(F)ccc2F)c1NC(=O)CNC(=O)C1CC1	2.3%
c1ccc(OC[C@]23COC[C@H]2CN(Cc2ccoc2)C3)nc1	-8.63%
CC(C)C[C@H](NC(=O)NC1CCS(=O)(=O)C1)C(=O)NCc1cccnc1 (some centres undefined)	0.948%
N#Cc1ccc(NC(=O)C2CSCN2)cc1 (centres undefined)	2.62%
Cn1cc(C[C@H]2[C@@H](O)CCN2C(=O)c2ccc[nH]2)cn1	-71.2%

Structure (SMILES)	cytotoxicity at 10 µM
Cc1cccc(OC2CN(C(=O)c3cnn(C)c3)C2)c1	-2.92%
CN(C)C(=O)[C@@]12CCO[C@@H]1CCN(Cc1ccc3c(c1)OCO3)C2	0.863%
COCCN1C[C@@H](C)[C@@]2(COCCN(C(=O)c3cnc(C)cn3)C2)C1	-0.665%
c1csc(CN2Cc3nccn3CC(Cn3cncn3)C2)n1 (centres undefined)	-9.35%
CN(C)c1ncc(C2Nc3cc(Cl)ccc3C3=NCCCN32)cn1 (centres undefined)	-32%
COc1ccc(CCNC(=O)CN2CCOCS2(=O)=O)cc1	-2.64%
CCS(=O)(=O)NCCCNc1ncnc2cc(F)c(F)cc12	9.29%
N#Cc1cnc2ccccc2c1N1CCN(C(=O)C2CCC2)CC1	-2.3%
O=C1NCCCCC1Sc1ccc(F)cc1F (centres undefined)	-8.01%
CCc1onc(C)c1C(=O)N1CCC(c2cc3ncccc3cn2)CC1	1.68%
O=C(Cc1ccsc1)NCC1OCCc2cn(CC3CC3)nc21 (centres undefined)	9.77%
CCOc1cc(CNC(=O)c2cc(-c3ccccn3)no2)ccn1	1.63%
Cc1cc(CNC(=O)N(Cc2ccc(F)cc2F)C2CC2)no1	-18.5%
O=c1cc(N2CCc3ccccc3C2)cnn1CCC1CCOC1 (centres undefined)	-1.19%
CS(=O)(=O)c1ccc(NC(=O)CSc2ccc3c(c2)CCC3)cc1	5.73%
CCCn1ccnc1CN1CCCC(CC)(CO)C1 (centres undefined)	3.44%
CC(C)N1Cc2c(C(=O)N3CCN(C)CC3)nn(C)c2C1	-104%
CC[C@@H]1N(Cc2ccsc2)CCC[C@]12CCC(=O)N2CCOC	7.36%
CN(CCc1ccccn1)C(=O)c1ccccc1F	-10.5%
O=C(NC1CC(=O)N(C2Cc3ccccc3C2)C1)c1cnccn1 (centres undefined)	0.661%
O=C(c1ccccn1)N1CCc2c(nc(N3CCCC3)[nH]c2=O)C1	-5.71%
Cc1ccccc1C(C)NC(=O)CN1CCN(Cc2ccc(Cl)s2)CC1 (centres undefined)	10.8%

Structure (SMILES)	cytotoxicity at 10 µM
COc1ccccc1CN1CCCC2(Cc3ccccc3CNC2=O)C1 (centres undefined)	6.2%
O=C(c1ccccc1)N1CC[C@H]2C[C@@H](c3nccs3)O[C@@H]2C1	-5.44%
CC(C)c1cc(C(=O)NCCN2CCOCC2)nc(N2CCCC2)n1	8.82%
CC(C)(C(=O)NCc1ccc(C#N)cc1)n1cc(Br)cn1	12.4%
CC(Oc1ccc2c(c1)OCO2)C(=O)Nc1ccon1 (centres undefined)	1.09%
Cc1ccccc1CC1(C(=O)O)CCCN(c2ncnc3[nH]ccc23)C1 (centres undefined)	3.63%
CC(C)c1nn(C)c(N(C)C)c1CNCCC(=O)NC1CCCC1	-6.63%
O=C(CC(F)(F)F)NCC(O)c1ccc2ccccc2c1 (centres undefined)	-4.06%
COCCn1nc(C(=O)N2CCN(C)CC2C)ccc1=O (centres undefined)	-0.451%
Cn1cc(CN2CCCC(CCCc3ccccn3)(C(N)=O)C2)cn1 (centres undefined)	-24.5%
COc1ccc(Cl)cc1-c1nc(N)nc(N(C)C)n1	-4.01%
CCN(CC)c1ccc(NS(=O)(=O)c2cnn(C)c2)cn1	-7.12%
Cn1cc(S(=O)(=O)NCCc2ccsc2)cn1	5.26%
COc1cccc(OC2CN(C(=O)c3ccoc3C)C2)c1	9.21%
COc1cc2c(cc1CNC(=O)Cc1cc(C)[nH]n1)OC(C)C2 (centres undefined)	-13.8%
CCOCCN1CCN(CCc2ccc3c(c2)CCO3)CC1	4.1%
CCCC(=O)NC1CCCN(c2cncc(Br)c2)C1 (centres undefined)	-38.5%
CS(=O)(=O)N1C[C@@H]2COC[C@H](C(=O)Nc3cnccn3)[C@@H]2C1	14.6%
Cc1nc2cc(C(=O)N(CCC#N)CCC#N)ccc2n1C	-3.91%
CNc1nc(N2C[C@H](NC(=O)CCOC)[C@@H](C3CC3)C2)nc2c1CCC2	9.62%
Cn1nccc1CN1CCOC(c2cccc(-c3cncnc3)n2)C1 (centres undefined)	0.88%

Reference: ChEMBL document CHEMBL4513216, “Probing the Open Global Health Chemical Diversity Library for Multistage-Active Starting Points for Next-Generation Antimalarials” (ACS Infect Dis, 2020)
